Measured values: ChEMBL document CHEMBL1938299, “Quinolinone-based agonists of S1P₁: use of a N-scan SAR strategy to optimize in vitro and in vivo activity” (Bioorg Med Chem Lett, 2012)
pEC50: −log10 of the molar value. Converted amounts (≈) assume the structure as drawn.

Tests used:
[1] = Intrinsic clearance in rat liver microsomes assessed per mg of protein after 30 mins; type: ADME, Microsome; conditions: read-out: CLH
Summary of the method: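 Test compound incubated with rat liver microsomes for 30 min. Percent turnover measured and used to estimate intrinsic clearance.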

[2] = Solubility of the compound in phosphate-buffered saline at pH 7.4; type: physicochemical
Summary of the method: (§1)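 Compound solubility measured separately in 0.010 M aqueous HCl, in PBS at pH 7.4, and in simulated intestinal fluid.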

[3] = target: Sphingosine 1-phosphate receptor 3 (Homo sapiens, UniProt Q99500); assay: Agonist activity at human S1P3 receptor expressed in CHO-K1 cells co-expressing Gq/i5 G-protein assessed as calcium mobilization by FLIPR assay; type: functional, cell-based
[4] = Plasma protein binding in rat; type: ADME, cell-free; conditions: read-out: PPB (converted)
Summary of the method: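 Rat plasma protein binding measured in vitro, with bound and free compound separated by ultracentrifugation; reported as percent bound.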

[5] = tested on: Rattus norvegicus; assay: Immunosuppressive activity in Lewis rat assessed as reduction in circulating peripheral lymphocyte count at 3 mg/kg, po after 24 hrs relative to control; type: functional; set-up: scale not given: the % may be the effect or the level left
Summary of the method: (§2)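 Female Lewis rats (N = 5/group) given a single oral dose (0.30, 1.0 or 3.0 mg/kg) in 20% Captisol or HPBCD, 1% HPMC, 1% Pluronic F68, pH 2.0 with MSA. At 24 h, blood lymphocytes were counted as percent of vehicle control and total plasma compound measured. Significance by ANOVA/Dunnett's test versus vehicle.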

[6] = tested on: Rattus norvegicus; assay: Clearance in Sprague-Dawley rat at 1 mg/kg, iv; type: ADME, organism-based; set-up: dose 1 mg/kg, route intravenous; conditions: in vivo
Summary of the method: (§3)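 Single intravenous dose of 1 mg/kg in DMSO vehicle to male Sprague–Dawley rats (N = 3/group). Clearance, steady-state volume of distribution and half-life were determined from plasma levels.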

[7] = tested on: Rattus norvegicus; assay: Immunosuppressive activity in Lewis rat assessed as reduction in circulating peripheral lymphocyte count at 1 mg/kg, po after 24 hrs relative to control; type: functional; set-up: scale not given: the % may be the effect or the level left; summary of the method: as §2
[8] = tested on: Rattus norvegicus; assay: Ratio of AUC (0 to 24 hrs) at 100 mg/kg, po to AUC (0 to 24 hrs) at 3 mg/kg, po in Sprague-Dawley rat; type: ADME, organism-based; conditions: in vivo
Summary of the method: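 Male Sprague–Dawley rats (N = 3/group) each received a single oral dose of 3 or 100 mg/kg, in 20% Captisol, 1% HPMC, 1% Pluronic F68, adjusted to pH 2.0 with MSA.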

[9] = Plasma concentration in Lewis rat at 3 mg/kg, po after 24 hrs; type: ADME, organism-based; set-up: dose 3 mg/kg, route oral; summary of the method: as §2
[10] = Apparent permeability of the compound in pig LLC-PK1 cells; type: ADME, cell-based, Sus scrofa
Summary of the method: (§4)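 LLC-PK1 porcine proximal tubule cell monolayers; apparent permeability (Papp) of test compound through the cells measured, along with efflux ratio.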

[11] = Efflux ratio of permeability in pig LLC-PK1 cells; type: ADME, cell-based, Sus scrofa; summary of the method: as §4
[12] = Plasma concentration in Lewis rat at 1 mg/kg, po after 24 hrs; type: ADME, organism-based; set-up: dose 1 mg/kg, route oral; summary of the method: as §2
[13] = tested on: Rattus norvegicus; assay: Oral bioavailability in Sprague-Dawley rat at 3 mg/kg; type: ADME, organism-based; conditions: in vivo
Summary of the method: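 Bioavailability in male Sprague–Dawley rats (N = 3/group), calculated from AUC0–∞ values obtained after a 1 mg/kg iv dose (DMSO vehicle) and a 3 mg/kg po dose (20% Captisol, 1% HPMC, 1% pluronic F68, pH 2.0 with MSA).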

[14] = Volume of distribution at steady state in Sprague-Dawley rat at 1 mg/kg, iv; type: ADME, organism-based; set-up: dose 1 mg/kg, route intravenous; conditions: in vivo, read-out: Vdss; summary of the method: as §3
[15] = Half life in Sprague-Dawley rat at 1 mg/kg, iv; type: ADME, organism-based; set-up: dose 1 mg/kg, route intravenous; conditions: in vivo; summary of the method: as §3
[16] = Solubility of the compound in simulated intestinal fluid at pH 7.4; type: physicochemical; summary of the method: as §1
[17] = AUC (0 to 24 hrs) in Sprague-Dawley rat at 100 mg/kg, po; type: ADME, organism-based; set-up: time < 24 hr, dose 100 mg/kg, route oral; conditions: plasma
[18] = target: T1, Sphingosine 1-phosphate receptor 1 (Homo sapiens, UniProt P21453); assay: Agonist activity at human S1P1 receptor expressed in human U2OS cells co-expressing eGFP assessed as receptor internalization into cytoplasm using Hoechst dye staining relative to 1-(4-(6-benzylbenzofuran-2-yl)-3- fluorobenzyl)azetidine-3-carboxylic acid; type: functional, cell-based
[19] = target: T1, Sphingosine 1-phosphate receptor 1; assay: Agonist activity at human S1P1 receptor expressed in human U2OS cells co-expressing eGFP assessed as receptor internalization into cytoplasm using Hoechst dye staining; type: functional, cell-based
[20] = tested on: Rattus norvegicus; assay: AUC (0 to 24 hrs) in Sprague-Dawley rat at 3 mg/kg, po; type: ADME, organism-based, Plasma; set-up: time < 24 hr, dose 3 mg/kg, route oral; conditions: in vivo, 24 h
[21] = tested on: Rattus norvegicus; assay: Immunosuppressive activity in po dosed Lewis rat assessed as reduction in circulating peripheral lymphocyte count after 24 hrs; type: functional, organism-based; summary of the method: as §2
[22] = Plasma concentration in Lewis rat at 0.3 mg/kg, po after 24 hrs; type: ADME, organism-based; set-up: dose 0.3 mg/kg, route oral; summary of the method: as §2
[23] = Solubility of the compound in 0.010 M aqueous hydrogen chloride at pH 7.4; type: physicochemical; conditions: in the assay text read “hydrogen chloride” for “hydrogen chloride at pH 7.4”; summary of the method: as §1

Sphingosine 1-phosphate receptor 3, sequence (Q99500 whole entry): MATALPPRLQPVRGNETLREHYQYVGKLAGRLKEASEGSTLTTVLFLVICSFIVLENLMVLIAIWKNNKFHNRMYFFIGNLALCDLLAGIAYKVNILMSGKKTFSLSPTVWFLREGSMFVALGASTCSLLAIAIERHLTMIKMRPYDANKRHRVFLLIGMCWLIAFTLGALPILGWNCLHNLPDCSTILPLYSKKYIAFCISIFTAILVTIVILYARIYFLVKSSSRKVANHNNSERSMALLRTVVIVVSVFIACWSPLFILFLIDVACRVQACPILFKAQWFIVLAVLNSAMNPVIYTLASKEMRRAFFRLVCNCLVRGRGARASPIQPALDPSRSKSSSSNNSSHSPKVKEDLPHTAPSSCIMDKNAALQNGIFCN
T1 sequence (P21453 whole entry): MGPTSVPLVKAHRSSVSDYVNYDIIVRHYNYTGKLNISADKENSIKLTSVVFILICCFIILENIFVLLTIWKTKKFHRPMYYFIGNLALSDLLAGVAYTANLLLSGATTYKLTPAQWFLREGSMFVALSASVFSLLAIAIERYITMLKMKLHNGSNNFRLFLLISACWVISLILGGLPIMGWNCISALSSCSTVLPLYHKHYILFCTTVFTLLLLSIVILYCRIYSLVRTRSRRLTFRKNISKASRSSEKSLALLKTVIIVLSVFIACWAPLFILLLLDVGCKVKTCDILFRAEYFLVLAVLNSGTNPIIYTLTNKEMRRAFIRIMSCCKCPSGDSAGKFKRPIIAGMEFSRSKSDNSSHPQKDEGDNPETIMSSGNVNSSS

In the case of Cn1cc(C(=O)Nc2ccc(-c3ccccc3)c(C(F)(F)F)c2)c(=O)c2cnccc21, the microsomal CLint [1] was less than 14 µL/min/mg, the solubility [2] was less than 1 µg/mL and the pEC50 [3] was less than 5.60. The fraction unbound [4] was 0.08, the Activity [5] was -64% and the CL [6] was 2.67 mL/min/kg. For the same compound, the Activity [7] was -64%, the “Ratio AUC” value [8] was 6 and the concentration at 24 h [9] was 1100 ng/mL. For the same compound, the Papp [10] was 5.7 ×10⁻⁶ cm/s, the efflux ratio [11] was 0.8 and the concentration at 24 h [12] was 350 ng/mL. For the same compound, the F [13] was 95%, the Vd [14] was 9.2 L/kg and the half-life [15] was 41 h. For the same compound, the solubility [16] was 4.9 µg/mL (≈ 11.6 µM), the AUC(0-t) at 24 h [17] was 31000 ng·h/mL and the Efficacy [18] was 100%. The pEC50 [19] was 7.62, the AUC [20] was 5100 ng·h/mL and the Activity [21] was “Dose-dependent effect”. For the same compound, the concentration at 24 h [22] was 96 ng/mL and the solubility [23] was less than 1 µg/mL.

CCCCCCCCCCCCC/C=C/[C@@H](O)[C@@H](N)COP(=O)(O)O showed an Efficacy [18] of 91% and a pEC50 [19] of 7.74.

Compound Cn1cc(C(=O)Nc2cc(C(F)(F)F)c(-c3ccccc3)cn2)c(=O)c2ccccc21 has a microsomal CLint [1] of less than 14 µL/min/mg, a pEC50 [3] of less than 5.60 and a Papp [10] of less than 1 ×10⁻⁶ cm/s. It also gave an Efficacy [18] of 59% and a pEC50 [19] of 5.96.

With Cn1nc(C(=O)Nc2ccc(-c3ccccc3)c(C(F)(F)F)c2)c(=O)c2ccccc21 the microsomal CLint [1] was less than 14 µL/min/mg, the solubility [2] was 1.6 µg/mL (≈ 3.78 µM) and the pEC50 [3] was less than 5.60. For the same compound, the Activity [7] was 6%, the Papp [10] was 2.3 ×10⁻⁶ cm/s and the efflux ratio [11] was 1.2. For the same compound, the concentration at 24 h [12] was 9.7 ng/mL, the solubility [16] was 12 µg/mL (≈ 28.3 µM) and the Efficacy [18] was 130%. It also gave a pEC50 [19] of 7.39 and a solubility [23] of less than 1 µg/mL.

Work on Cn1cc(C(=O)Nc2ccc(-c3cccnc3)c(C(F)(F)F)c2)c(=O)c2ccccc21 yielded a microsomal CLint [1] of 18 µL/min/mg, a solubility [2] of less than 1 µg/mL and a pEC50 [3] of less than 5.60. The Papp [10] was 18 ×10⁻⁶ cm/s, the efflux ratio [11] was 1.6 and the solubility [16] was 6.7 µg/mL (≈ 15.8 µM). It also gave an Efficacy [18] of 110%, a pEC50 [19] of 6.51 and a solubility [23] of 23 µg/mL (≈ 54.3 µM).

In the case of Cn1cc(C(=O)Nc2ccc(-c3ccccn3)c(C(F)(F)F)c2)c(=O)c2ccccc21, the microsomal CLint [1] was less than 14 µL/min/mg, the solubility [2] was less than 1 µg/mL and the pEC50 [3] was less than 5.60. It also gave an Activity [7] of 25%, a Papp [10] of 11 ×10⁻⁶ cm/s and an efflux ratio [11] of 0.8. For the same compound, the concentration at 24 h [12] was 5.1 ng/mL, the solubility [16] was 5.2 µg/mL (≈ 12.3 µM) and the Efficacy [18] was 110%. The pEC50 [19] was 7.22 and the solubility [23] was 12 µg/mL (≈ 28.3 µM).

In the case of Cn1cc(C(=O)Nc2ccc(-c3ccccc3)c(C(F)(F)F)n2)c(=O)c2ccccc21, the microsomal CLint [1] was less than 14 µL/min/mg, the solubility [2] was less than 1 µg/mL and the pEC50 [3] was less than 5.60. The Activity [7] was 7%, the Papp [10] was less than 1 ×10⁻⁶ cm/s and the concentration at 24 h [12] was 1.3 ng/mL. It also gave a solubility [16] of 2.3 µg/mL (≈ 5.43 µM), an Efficacy [18] of 120% and a pEC50 [19] of 7.38. The solubility [23] was less than 1 µg/mL.

With CCCCCCCCc1ccc(CCC(N)(CO)CO)cc1 the Efficacy [18] was 115%.

For Cn1cc(C(=O)Nc2ccc(-c3ccccn3)c(C(F)(F)F)n2)c(=O)c2cnccc21, the microsomal CLint [1] was less than 14 µL/min/mg, the solubility [2] was 3 µg/mL (≈ 7.05 µM) and the pEC50 [3] was less than 5.60. It also gave an Activity [7] of -32%, a Papp [10] of 15 ×10⁻⁶ cm/s and an efflux ratio [11] of 1. It also gave a concentration at 24 h [12] of 140 ng/mL, a solubility [16] of 5.8 µg/mL (≈ 13.6 µM) and an Efficacy [18] of 130%. For the same compound, the pEC50 [19] was 6.68 and the solubility [23] was greater than 200 µg/mL.

Work on Cn1cc(C(=O)Nc2ccc(-c3ccccc3)c(C(F)(F)F)c2)c(=O)c2ccncc21 yielded a microsomal CLint [1] of less than 14 µL/min/mg, a solubility [2] of 2.6 µg/mL (≈ 6.14 µM) and a pEC50 [3] of less than 5.60. For the same compound, the Activity [7] was -36%, the Papp [10] was 3.4 ×10⁻⁶ cm/s and the efflux ratio [11] was 1. The concentration at 24 h [12] was 140 ng/mL, the solubility [16] was 6.1 µg/mL (≈ 14.4 µM) and the Efficacy [18] was 120%. For the same compound, the pEC50 [19] was 7.54 and the solubility [23] was less than 1 µg/mL.
